Bioassay records (PubChem BioAssay)
Rows were chosen to be rich in hits. Some 1.6% of all compounds tested hit in one or more screens of this group.
SR-BI DiI inh: blocks mouse SR-BI lipid uptake from DiI-HDL. ldlA[mSR-BI] CHO cells, DiI-HDL uptake fluorescence, 3 h. AID 488896. actives 0.96% (n = 320,000). inhibition, % at 12.5 µM;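 active means mean replicate inhibition of at least 70% and a set share of replicates each scoring 70 or more; inconclusive means meets just one of the two criteria; inactive means fails both criteria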;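 further: 0% = median of neutral control wells and 100% = median of positive control wells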
Target sequence (Q61009 whole entry, looked up): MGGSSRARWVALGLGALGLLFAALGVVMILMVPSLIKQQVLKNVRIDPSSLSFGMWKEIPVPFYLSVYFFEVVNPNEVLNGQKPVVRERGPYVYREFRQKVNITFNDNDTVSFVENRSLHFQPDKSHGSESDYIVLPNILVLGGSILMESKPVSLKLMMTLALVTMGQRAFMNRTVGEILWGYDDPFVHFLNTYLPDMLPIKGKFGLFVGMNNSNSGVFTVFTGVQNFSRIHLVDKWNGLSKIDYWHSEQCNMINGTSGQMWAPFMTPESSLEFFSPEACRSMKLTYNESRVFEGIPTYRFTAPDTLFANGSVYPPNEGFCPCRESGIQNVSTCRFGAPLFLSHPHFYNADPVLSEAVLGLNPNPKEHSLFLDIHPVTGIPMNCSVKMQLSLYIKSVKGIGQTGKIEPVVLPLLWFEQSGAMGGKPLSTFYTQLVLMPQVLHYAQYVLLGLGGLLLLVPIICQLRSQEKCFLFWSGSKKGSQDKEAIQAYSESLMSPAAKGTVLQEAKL
SR-BI uptake up: enhances SR-BI lipid uptake from DiI-HDL. CHO ldlA[mSR-BI] cells, DiI-HDL uptake fluorescence, 3 h; 100 = double the neutral-control signal. activation, % at 12.5 µM. actives 0.096% (n = 320,000);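 active means mean replicate activation of at least 60% and every replicate at or above 60%; inconclusive means mean or all-replicate condition met, but not both; inactive means mean below 60% and not all replicates reaching 60%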;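 further: 0% = median plate neutral-control signal and 100% = twice that signal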
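Assay system: CHO ldlA[mSR-BI] cells, LDL receptor-null, SR-BI overexpressing; medium: Ham's F12 with 0.5% BSA, HEPES 25 mM, pH 7.4; also added: DiI-HDL 10 µg/mL; timing: 3 h uptake period with compound, 37 °C; signal: DiI fluorescence, bottom read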
RAD54 inh: RAD54 (human) branch migration inhibition; RAD54 Holliday junction branch migration, FAM/BHQ fluorescence; AID 602329; Q92698; actives 0.14% (n = 360,000); inhibition, % at 10.4 µM;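 active means mean normalized replicate activity at least 40 and at least half of replicates scoring 40 or more; inconclusive means only one of the two criteria met; inactive means mean below 40 and under half of replicates reaching 40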;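 further: 0% = median of neutral control wells and 100% = median of positive control wells; inhibitors cause a drop in the FAM fluorescence signal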
dFosB activator: activators of mouse delta FosB homodimer. purified delta FosB, TAMRA-CDK5 oligo fluorescence polarization; percent of positive-control signal above neutral wells. activation, % at 25 µM. actives 0.99% (n = 340,000). AID 493131;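 active means mean activation above about 17%, with every replicate also reaching it, limit read from the data, passing the limit was not always enough; inconclusive means only one of the two conditions met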
S100A4 MyoIIA: blocks human S100A4 binding to myosin IIA peptide | P26447 | S100A4/TAMRA-MyoIIA peptide fluorescence polarization | inhibition, % at 10.7 µM | actives 0.14% (n = 360,000) | AID 652163;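 active means mean inhibition of at least 70% across replicates, with every replicate also reaching that level; inconclusive means mean inhibition reaches 70% but some replicates fall short; inactive means mean inhibition below 70%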
Target sequence (P26447 whole entry, looked up): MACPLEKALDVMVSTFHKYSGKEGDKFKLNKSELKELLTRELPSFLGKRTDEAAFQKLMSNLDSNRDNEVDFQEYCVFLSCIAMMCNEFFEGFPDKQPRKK
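assay system = human S100A4 monomer with TAMRA-labelled myosin IIA peptide | also added = labelled myosin peptide probe, 5 nM | incubation = 5 min between mix addition and reading | control set = DMSO and TFP controls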
PvdQ acylase: P. aeruginosa PvdQ acylase inhibition | inhibition, % at 10 µM | actives 0.063% (n = 340,000) | purified PvdQ acylase, fluorescence plate reader; in the data active means inhibition above about 30%, passing the limit was not always enough; inconclusive means no clear call, values can overlap the other calls;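 further: 0% = vehicle neutral wells and 100% = reference inhibitor wells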
* = called active by the depositor; u = inconclusive; x = no result shown; ! = not active in a repeat.

SMILES	SR-BI DiI inh	SR-BI uptake up	RAD54 inh	dFosB activator	S100A4 MyoIIA	PvdQ acylase
Fc1cc(NC(=S)NCc2ccc(CNC(=S)Nc3ccc(Cl)c(F)c3)cc2)ccc1Cl	73.3*	-73.3	x	9.1	0.6	-12.2
COc1ccc(NC(=O)Cn2cnc3ccccc3c2=O)cc1OC	10.2	-10.2	x	-0.1	3.2	-4.5
O=C(C1CCCC1)N1CC2(C1)[C@@H](c1ccccc1)[C@H](CO)N2C(=O)c1cccnc1	x	x	x	x	0.0	x
COc1ccc2c(c1)c(C(=O)OCCN(C)C)c(C)n2C	6.6	-6.6	59.2*	14.0	x	-13.0
C[C@H](CO)N1C[C@H](C)[C@@H](CN(C)Cc2ccc(-c3ccccc3)cc2)Oc2c(NS(=O)(=O)c3ccc(Cl)cc3)cccc2C1=O	x	x	-3.5	x	5.7	x
C=CCn1c(C)cc(-c2csc(N)n2)c1C	1.3	-1.3	x	-9.5	x	-19.9
N#CC(C(=O)Nc1cccc(Cl)c1)=C1Nc2ccccc2N1	72.6*	-72.6	2.4	0.0	x	-4.0
C/C(=N\NC(=O)c1ccncc1)c1cccc(NC(=O)c2ccc(C(C)(C)C)cc2)c1	77.6*	-77.6	-0.6	-11.8	0.6	-20.7
Cn1c(N)c(C(=O)CSc2nnnn2-c2ccccc2)c(=O)n(C)c1=O	x	x	-4.3	13.6	-2.3	-11.4
O=C(NC1CCSC1)c1cccc(Cl)c1 (centres undefined)	-14.1	14.1	-3.0	1.3	3.7	80.7*
COc1cccc(-c2ccc([C@H]3[C@H](CO)N4CCCCN(CC5CC5)C[C@@H]34)cc2)c1	x	x	12.9	x	127.2*	x
C=CCOC(=O)C(C#N)c1nc2ccccc2nc1N1CCN(c2ccccc2OC)CC1 (centres undefined)	81.8*	-81.8	2.2	-12.2	x	-8.5
O=C(OCC(=O)c1ccc(Cl)cc1Cl)c1ccc2c(c1)C(=O)N(c1cccc3ncccc13)C2=O	1.8	-1.8	4.3	6.5	x	-3.7
Cc1ccc(-c2sc(C(=O)NN)c(C)c2C#N)cc1	91.6*	-91.6	x	-10.9	15.1	-5.5
Cc1cc(-c2csc(N)n2)c(C)n1-c1ccc(Cl)c(Cl)c1	70.2*	-70.2	x	-0.9	19.1	-7.7
Cc1ccc(OCCN2CCN(c3nc(NCc4ccco4)c4ccccc4n3)CC2)cc1	28.7	-28.7	-1.8	26.8*	x	-4.3
CN(C)CCNc1ccc(CO)c2sc3ccc(O)cc3c(=O)c12	-7.3	7.3	x	38.2*	7.7	18.1
Cc1ccn2c(Nc3ccccc3)c(-c3ccccn3)nc2c1	x	x	-5.5	33.2*	-4.1	-2.0
Cc1cc(=O)[nH]c(NN=Cc2cc(Br)ccc2O)n1	96.8*	-96.8	2.9	1.8	-6.9	-3.7
CCCNC(=O)C[C@@H]1C[C@H]2c3cc(NC(=O)C4CCOCC4)ccc3O[C@H]2[C@H](CO)O1	x	x	-1.3	x	0.1	x
CCN(CC)C(=O)/C(=C/c1cn(S(=O)(=O)N(C)C)c2ccccc12)NC(=O)c1ccc(OC)cc1	87.9*	-87.9	x	0.7	-7.3	-8.7
C/C(CC(=O)NCc1ccc(F)cc1)=N\NC(N)=S	86.7*	-86.7	4.0	7.3	-3.8	8.1
CC1CCN(Cc2c(C(=O)N/N=C/c3cc(Br)ccc3O)nnn2-c2nonc2N)CC1	102.7*	-102.6	-1.4	133.8*	0.8	-10.2
O=C(Cc1cccc(NC(=O)C2CCCN(C(=O)CCc3ccccc3)C2)c1)Nc1cccc(C(=O)N2CCCC2)c1 (centres undefined)	77.5*	-77.5	0.9	0.8	-5.2	-1.3
COc1ccc(Nc2cc(C(=O)NC3CCCC3)c3ccccc3n2)c(OC)c1	87.7*	-87.7	5.0	0.4	-6.3	-9.1
SMILES	SR-BI DiI inh	SR-BI uptake up	RAD54 inh	dFosB activator	S100A4 MyoIIA	PvdQ acylase
COc1ccc(NC(=O)c2[nH]c(C)c(C(C)=O)c2C)cc1S(=O)(=O)N1CCOCC1	64.2	-64.2	x	-5.7	x	-9.3
O=C(Nc1ccccc1)Nc1cc(OCC(F)(F)F)cc(OCC(F)(F)F)c1	92.4*	-92.4	x	-1.1	-2.6	-8.8
COC(=O)c1cc(-c2cccc(OC)c2)on1	-35.1	35.1	-5.9	2.7	x	47.1*
COc1cccc(S(=O)(=O)N2CCC3(CC2)CN(C(=O)Nc2cccc(F)c2)[C@@H](CO)c2[nH]c4cc(OC)ccc4c23)c1	x	x	x	x	1.9	x
COC(=O)c1cc(NC(=O)c2cccc(F)c2)cc(C(=O)OC)c1	78.4*	-78.4	-3.4	-17.8	-0.8	-6.1
CN1C(=O)c2cc(NC(=O)c3cccs3)ccc2OC[C@H]2O[C@@H](CC(=O)O)CC[C@H]21	x	x	1.6	x	0.5	x
CC1=NN(C(=O)c2ccc(C)cc2)C(O)(C(F)(F)OC(F)(F)F)C1 (centres undefined)	89.0*	-89.0	7.0	-0.4	x	-10.7
COc1ccc(N=Nc2ccc3ccccc3c2)c(O)c1	14.0	-14.0	-7.2	-2.8	-2.0	0.0
CC(C)N1CCc2c(sc(NC(=O)CCc3ccccc3)c2C(N)=O)C1	-16.7	16.7	x	-6.1	-5.4	-12.5
COc1ccc(NC(=O)/C(C#N)=C/c2c(C)nn(-c3ccc(F)cc3)c2Cl)cc1OC	76.0*	-76.0	5.6	-9.2	-1.0	-1.2
O=C(CNC(=O)c1ccc2c(c1)OCCO2)N=Nc1c(O)[nH]c2ccccc12	-11.9	11.9	-2.2	24.2*	-0.8	-7.1
O=C(N[C@H]1CC[C@@H](CCNS(=O)(=O)c2ccc(Cl)cc2)O[C@@H]1CO)c1cccnc1	x	x	-6.4	x	7.8	x
CC(C)NC(=O)Nc1cccc2c1O[C@H](CN(C)Cc1ccncc1)[C@H](C)CN([C@H](C)CO)C2=O	x	x	8.5	x	-32.9	x
COc1c(Br)cc(Br)cc1/C=N/NC(=O)c1cccnc1	8.5	-8.5	2.1	-19.6	-1.2	-6.6
Cn1cc(C(=O)N/N=C/C2=C(N3CCOCC3)C(=C/c3ccc([N+](=O)[O-])cc3)/CC2)ccc1=O	x	x	-2.7	2.5	-18.1	-0.3
COc1ccc2c3c([nH]c2c1)[C@@H](CO)N(Cc1ccncc1)CC31CN(CC2CCOCC2)C1	x	x	x	x	-9.0	x
COc1cccc(/C=C2/SC(=S)N(CC(=O)NNC(=O)c3ccccc3O)C2=O)c1	x	x	-7.4	21.1*	5.9	-9.9
Cc1ccccc1C(=O)Nc1cccc(C(=O)N/N=C/c2ccc3c(c2)OCO3)c1	48.7	-48.7	-5.6	11.2	0.4	-12.2
C[C@H]1CN([C@@H](C)CO)C(=O)c2cc(C3=CCCCC3)cnc2O[C@H]1CN(C)C(=O)Nc1ccccc1	x	x	1.7	x	8.4	x
